Compound activity (PubChem BioAssay)
DENV2 CPE rescue = inhibitors of DENV2 cytopathic effect; DENV2-infected cells, cytopathic effect rescue, plate reader; CPE inhibition, % at 9.99 µM; 350,000 tested, 1.7% active; AID 651640; in the data active means CPE inhibition above about 20%, passing the limit was not always enough; inconclusive means no clear call, values can overlap the other calls; tested in BHK-21 cells;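 further: 0% = median of neutral control wells and 100% = median of positive control wells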
XiGFP reactiv = activators of X-chromosome reactivation in mouse fibroblasts | XiGFP mouse fibroblasts, % GFP-positive cells imaging, 3 d; cells co-treated with 5-aza-dC sensitizer; scaled so ellipticine positive control = 100% | activation, % at 7.58 µM | 360,000 tested, 0.055% active | AID 743238;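 active means mean normalized replicate activation at least 10% and every replicate at or above 10%; inconclusive means only one of the two criteria met; inactive means mean below 10% and not all replicates reach 10%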;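 further: 0% = median of on-plate neutral control wells and 100% = ellipticine 6 µM median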
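Assay system – SV40-immortalized XiGFP fibroblast cells, line 68-5-11 · Buffer or medium – DMEM supplemented with 5-aza-dC as sensitizing agent · Dosing – one concentration, pinned · Benchmarks – positive control ellipticine, 6 µM final · Times – 3 days compound exposure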
PglD DTNB = inhibitors of Campylobacter jejuni PglD acetyltransferase; purified PglD enzyme, DTNB colorimetric CoA detection; inhibition, % at 12.5 µM; 360,000 tested, 0.098% active; AID 602405; in the data active means inhibition above about 16%, passing the limit was not always enough; inconclusive means no clear call, values can overlap the other calls
C2C12 statin = suppression of simvastatin myotoxicity. AID 602340. 330,000 tested, 0.78% active. rescue of ATP level, % at 7.49 µM. C2C12 myotubes + simvastatin, ATP luminescence, 48 h; scaled: DMSO 0, geranylgeraniol control 100;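 active means mean ATP rescue above about 67%, or every replicate alone reaching that limit, limit read from the data, passing the limit was not always enough; inconclusive means no clear call, values can overlap the other calls; inactive means mean under the limit and some replicate under it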;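 further: myotubes were challenged with 10 µM simvastatin during compound exposure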
E-sel inducer = induces E-selectin expression in human endothelial cells; activation, % at 7.58 µM; AID 686992; HUVEC E-selectin immunofluorescence imaging; normalized: neutral wells 0, TNF-alpha wells 100; 260,000 tested, 0.37% active; P16581;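 active means mean E-selectin-positive cell signal at least 10% of the positive control, reached in at least 60% of replicates, without over 20% cell loss; inconclusive means no rule given, readout overlaps actives, possibly toxicity-flagged; inactive means the rest, including those meeting only one limit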
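Test system – human umbilical vein endothelial cells (HUVEC), E-selectin induction · Input – 3,000 HUVEC seeded per well · Buffer or medium – EGM-2, gelatin · Compound dosing – single-point compound dose · Detection – immunofluorescence imaging · Measure – percent E-selectin-positive cells · Controls – TNF-alpha high, DMSO low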
FGF22 binding-1 = binders of recombinant human FGF22 by thermal shift; activity (Tm shift, normalised), % at 9.99 µM; 340,000 tested, 1.5% active; AID 651658; SYPRO orange fluorescence; percent of sucrose octasulfate shift, DMSO zero; Q9HCT0;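 active means mean Tm shift, scaled 0 neutral to 100 positive control, at about 1.3% or above, every replicate too, limit read from the data; inconclusive means no clear call, values can overlap the other calls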
Target sequence (Q9HCT0 whole entry, looked up): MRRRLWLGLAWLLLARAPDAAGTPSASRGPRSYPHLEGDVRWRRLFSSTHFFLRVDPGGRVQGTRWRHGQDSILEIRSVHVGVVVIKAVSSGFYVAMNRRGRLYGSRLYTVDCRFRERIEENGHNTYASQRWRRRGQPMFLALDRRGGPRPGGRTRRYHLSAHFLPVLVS
FGF22 binding-2 = binders of human FGF22 by thermal shift | shares compounds with FGF22 binding-1 | 1,000 tested, 2% active | thermal shift activity, °C (ΔTm) at 38 µM | recombinant FGF22 thermal shift, SYPRO orange fluorescence | AID 720646;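 active means fitted rise in melting shift crosses a set limit at or below the top valid dose tested; inconclusive means flat fit at mid-level activity, or a poor quality fit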
TSA no protein = shows thermal shift signal without protein, FGF22 counter-screen | AC50, µM (top dose mostly 38 µM) | AID 743019 | 1,000 tested, 2% active | shares compounds with FGF22 binding-1 | compound-only SYPRO orange thermal shift counter-screen, no protein;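 active means rising signal whose fitted curve reaches the 0.54 level within the top valid dose, showing a melting point, actives reach about 13 µM in these data; inactive means the rest, including activity in the opposite direction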; further: value is where the raw curve crosses a fixed level and not half-maximal
* marks the source's active call; other numbers are inactive results; i = inactive; ? = inconclusive; · = no result given; [ ] = dose if it differs, or a comment. A selection: hits, their analogues and other compounds. The true share with any hit is near 3.3%.

SMILES	DENV2 CPE rescue	XiGFP reactiv	PglD DTNB	C2C12 statin	E-sel inducer	FGF22 binding-1	FGF22 binding-2	TSA no protein
O=C(Nc1ccc(Cl)cc1)N1C[C@@H]2[C@H](c3ccccc31)[C@H](CO)N2C(=O)C1CC1	-0.6	0.1	-2.5	-16.7	-0.3	3.4*	0.09	i
COc1ccccc1S(=O)(=O)N[C@H]1CC[C@H](CC(=O)N2CCN(C)CC2)O[C@H]1CO	12.8	-0.3	-0.6	-8.3	0.2	0.0	·	·
O=C(C1CCCCC1)N1[C@@H]2CN(S(=O)(=O)c3ccccc3)c3ccccc3[C@@H]2[C@@H]1CO	13.2	-0.1	1.6	10.9	0.2	-0.1	·	·
CN1CCCCN2[C@H](CO)[C@@H](c3ccc(C#Cc4ccccc4F)cc3)[C@H]2C1	-19.6	0.4	11.6	24.3	-0.4	0.1	·	·
CCCN1CCC(=O)N([C@H](COc2ccccc2)CC(C)C)CC1	0.5	0.1	1.7	-11.3	-0.1	0.0	·	·
Cc1noc(C)c1NC(=O)Nc1ccc2c(c1)CC(=O)N([C@@H](C)CO)C[C@H](C)[C@@H](CN(C)Cc1ccc3c(c1)OCO3)O2	-3.3	0.0	3.1	-7.0	0.2	1.5*	0.127	i
Cc1ccc(S(=O)(=O)N[C@H]2C=C[C@@H](CC(=O)NCc3ccc(Cl)c(Cl)c3)O[C@H]2CO)cc1	-6.6	0.8	-2.9	0.8	0.3	1.3*	0.124	i
N#C[C@@H]1[C@@H](c2ccc(C3=CCCCC3)cc2)[C@H](CO)N1S(=O)(=O)c1ccccc1	-5.0	-0.1	1.7	1.2	-0.2	1.3*	-0.2	i
COCC#Cc1ccc([C@H]2[C@H](CO)N3C(=O)CN(C(=O)Nc4cc(F)ccc4F)C[C@@H]23)cc1	·	0.5	·	·	·	·	·	·
CN(C)S(=O)(=O)c1ccc(C(=O)Nc2nc(-c3cc4ccccc4o3)cs2)cc1	·	0.3	3.5	0.7	·	0.1	·	·
O=C(Nc1cccc(F)c1)N1CC(=O)N2[C@@H](CO)[C@@H](c3ccc(Br)cc3)[C@@H]2C1	4.6	0.0	·	·	0.3	1.3*	0.251[42 µM]	i
C#CCNC(=O)C1=C[C@@H](c2ccc3c(c2)OCO3)C[C@@H](OCCCCO)O1	-13.9	-0.1	-1.1	-10.3	1.6	-0.1	·	·
CCCCN(CC)S(=O)(=O)N1CCC(C(=O)NCCCN2CCOCC2)CC1	0.8	0.1	·	·	·	-0.3	·	·
C[C@@H]1CN([C@H](C)CO)C(=O)Cc2cc(N(C)C)ccc2O[C@@H]1CN(C)Cc1ccc(Cl)c(Cl)c1	-8.8	0.1	-1.6	?	-0.5	39.9*	·	i
C[C@H]1CN([C@@H](C)CO)S(=O)(=O)c2ccc(-c3ccc(C#N)cc3)cc2O[C@H]1CN(C)Cc1ccccn1	-4.7	-0.7	1.3	-5.5	0.2	-0.3	·	·
C[C@@H]1CN([C@@H](C)CO)C(=O)c2cccc(NC(=O)c3ccc(-c4nccs4)cc3)c2O[C@@H]1CN(C)C(=O)NC1CCCCC1	5.2	-0.7	-1.5	43.2	4.0	-0.3	·	·
O=C(N[C@@H]1CC[C@H](CCn2cc(C3CCCCC3)nn2)O[C@@H]1CO)c1cccnc1	-1.8	0.3	1.8	-0.3	0.4	-0.2	·	·
O=C(c1ccc(F)cc1)N1CC(=O)N2[C@H](CO)[C@H](c3ccc(-c4ccccc4)cc3)[C@@H]2C1	5.2	0.5	·	·	0.0	·	·	·
CCN1C(=O)c2cccc3c(S(=O)(=O)Nc4ccc(O)c(C(=O)O)c4)ccc1c23	-0.2	0.0	-10.9	4.5	-0.9	8.4*	0.045	i
CCCNC(=O)C[C@@H]1CC[C@H]2[C@@H](COc3ccc(NC(=O)c4cccc(Cl)c4)cc3C(=O)N2C)O1	5.0	0.2	1.3	-87.5	0.2	0.0	·	·
O=C(NC1CCCCC1)N1CC(=O)N2[C@H](CO)[C@H](c3ccc(-c4cccc(F)c4)cc3)[C@H]2C1	?	0.0	·	·	-0.1	1.4*	0.295[42 µM]	i
COc1cccc(S(=O)(=O)N2C[C@@H](O)COC[C@@H]3O[C@@H](CC(=O)Nc4ccccc4)CC[C@H]32)c1	9.1	0.0	2.6	4.7	0.0	1.3*	-0.236[42 µM]	i
Cc1ccc(S(=O)(=O)Nc2cccc3c2O[C@@H](CN(C)Cc2ccc(C(=O)Nc4ccccc4N)cc2)[C@@H](C)CN([C@@H](C)CO)C3=O)cc1	-8.3	-0.2	·	·	1.3	-0.1	·	·
O=C(O)c1cccc(NS(=O)(=O)c2ccc(Cl)c(C(=O)Nc3cccc([N+](=O)[O-])c3)c2)c1	7.4	-0.1	·	·	·	1.8*	-0.072	i
